This passage reports CC50 and AC50 results from ChEMBL document CHEMBL1144407, “Synthesis of phosphonated carbocyclic 2'-oxa-3'-aza-nucleosides: novel inhibitors of reverse transcriptase” (J Med Chem, 2005).

The test system of assay [1] is MOLT-3. The assay can be described thus: Cytotoxicity in human Molt-3 cell line after 24 hours. The format is functional. To be noted: MOLT-3, 24 h. A digest of the protocol:
(§1)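 Cells held in optimal culture conditions were exposed to test agent at 16 to 1000 µM, or control medium, for the stated time. Viability was scored by trypan blue exclusion. CC50 is the concentration giving 50% toxicity, from three or more experiments (some values are the mean of two).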

Assay [2] deals with MOLT-3. The assay can be described thus: Cytotoxicity in human Molt-3 cell line after 48 hours. To be noted: MOLT-3, 48 h. The format is functional. The procedure, abridged:
as §1

Assay [3] deals with U-937. The assay can be described thus: Induction of apoptosis by the compound in human U937 cell line after 24 hours. The format is functional, cell-based. The note with it: U-937, 24 h. A digest of the protocol: (§2)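 Cultures were exposed under optimal conditions to 16–1000 µM compound, or control medium, for the stated time. Cells were stained with acridine orange, and over 600 cells were counted by fluorescence microscopy. AC50 is the concentration giving 50% apoptosis, from three or more experiments (some are the mean of two).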

The subject of assay [4] is MOLT-3. The assay can be described thus: Cytotoxicity in human Molt-3 cell line after 72 hours. The format is functional. To be noted: MOLT-3, 72 h. A digest of the protocol:
as §1

Assay [5] relates to HL-60. Put plainly: Induction of apoptosis by the compound in human HL-60 cell line after 48 hours. In kind it is functional, cell-based. To be noted: HL-60, 48 h. A digest of the protocol:
as §2

For assay [6], the system named is HL-60. The assay can be described thus: Induction of apoptosis by the compound in human HL-60 cell line after 72 hours. The format is functional, cell-based. The note with it: HL-60, 72 h. The procedure, abridged: as §2
For assay [7], the system named is MOLT-3. Put plainly: Induction of apoptosis by the compound in human Molt-3 cell line after 24 hours. The note with it: MOLT-3, 24 h. The format is functional, cell-based. The procedure, abridged:
as §2

The test system of assay [8] is MOLT-3. Put plainly: Induction of apoptosis by the compound in human Molt-3 cell line after 48 hours. In kind it is functional, cell-based. The note with it: MOLT-3, 48 h. The procedure, abridged: as §2
The subject of assay [9] is MOLT-3. The assay can be described thus: Induction of apoptosis by the compound in human Molt-3 cell line after 72 hours. To be noted: MOLT-3, 72 h. The format is functional, cell-based. The procedure, abridged:
as §2

Assay [10] deals with U-937. The assay can be described thus: Induction of apoptosis by the compound in human U937 cell line after 48 hours. The format is functional, cell-based. The note with it: U-937, 48 h. A digest of the protocol: as §2
For assay [11], the system named is U-937. The assay can be described thus: Induction of apoptosis by the compound in human U937 cell line after 72 hours. The format is functional, cell-based. To be noted: U-937, 72 h. The procedure, abridged:
as §2

The subject of assay [12] is HL-60. The assay can be described thus: Induction of apoptosis by the compound in human HL-60 cell line after 24 hours. The format is functional, cell-based. The note with it: HL-60, 24 h. A digest of the protocol: as §2
In assay [13] the test system is U-937. Put plainly: Cytotoxicity in human U937 cell line after 24 hours. The format is functional. To be noted: U-937, 24 h. The procedure, abridged: as §1
The test system of assay [14] is U-937. The assay can be described thus: Cytotoxicity in human U937 cell line after 48 hours. In kind it is functional. To be noted: U-937, 48 h. The procedure, abridged:
as §1

For assay [15], the system named is U-937. The assay can be described thus: Cytotoxicity in human U937 cell line after 72 hours. To be noted: U-937, 72 h. The format is functional. The procedure, abridged:
as §1

Assay [16] has as its system HL-60. Put plainly: Cytotoxicity in human HL-60 cell line after 24 hours. The format is functional. To be noted: HL-60, 24 h. A digest of the protocol:
as §1

Assay [17] concerns HL-60. The assay can be described thus: Cytotoxicity in human HL-60 cell line after 48 hours. To be noted: HL-60, 48 h. The format is functional. The procedure, abridged:
as §1

Assay [18] has as its system HL-60. Put plainly: Cytotoxicity in human HL-60 cell line after 72 hours. In kind it is functional. To be noted: HL-60, 72 h. The procedure, abridged:
as §1

SMILES strings stand for the structures.

The term CC50 denotes the concentration that lowers cell viability or growth by half. A higher CC50 goes with better tolerance by the cells. The term AC50 denotes the concentration giving half of the maximal activity seen. Low values mean activity at low concentration, high ones activity only at high concentration. Regarding `CCOP(=O)(CC1CC(n2cc(C)c(=O)[nH]c2=O)ON1C)OCC` (configuration not stated), the CC50 with MOLT-3 [1], in the assay with MOLT-3 [2], in the assay on MOLT-3 [4], in the assay with U-937 [13], in the assay on U-937 [14] and with U-937 [15] was above 1 mM throughout. Besides, the CC50 in the assay on HL-60 [16], with HL-60 [17] and with HL-60 [18] was above 1 mM each time. In addition, the AC50 with U-937 [3], with HL-60 [5], in the assay with HL-60 [6], in the assay on MOLT-3 [7], in the assay with MOLT-3 [8] and in the assay on MOLT-3 [9] was above 1 mM throughout. The AC50 with U-937 [10], in the assay with U-937 [11] and with HL-60 [12] was above 1 mM throughout.
Turning to `CCOP(=O)(CC1CC(n2cc(F)c(=O)[nH]c2=O)ON1C)OCC` (configuration not stated), the CC50 was 0.247 mM with MOLT-3 [1]; 0.197 mM in the assay on MOLT-3 [2]; 0.141 mM in the assay with MOLT-3 [4]; above 1 mM in the assay with HL-60 [16]; 0.457 mM in the assay on HL-60 [17]; 0.408 mM in the assay on HL-60 [18]. The AC50 was determined as 0.151 mM with HL-60 [5]; 0.457 mM in the assay on MOLT-3 [7]; 0.277 mM in the assay on MOLT-3 [8]; 0.17 mM in the assay on MOLT-3 [9]; 0.25 mM in the assay on HL-60 [12].
For `CCOP(=O)(CC1CC(n2ccc(N)nc2=O)ON1C)OCC` (configuration not stated), the half-maximal cytotoxic concentration (CC50) with MOLT-3 [1], in the assay on MOLT-3 [2], in the assay with MOLT-3 [4], in the assay with U-937 [13], in the assay on U-937 [14] and in the assay with U-937 [15] was above 1 mM in each case. Besides, the CC50 in the assay on HL-60 [16], in the assay on HL-60 [17] and in the assay with HL-60 [18] was above 1 mM throughout. The concentration at half-maximal activity (AC50) with U-937 [3], in the assay on HL-60 [5], in the assay with HL-60 [6], in the assay on MOLT-3 [7], with MOLT-3 [8] and in the assay on MOLT-3 [9] was above 1 mM each time. Moreover, the AC50 with U-937 [10], with U-937 [11] and with HL-60 [12] was above 1 mM each time.
